Measured values: ChEMBL document CHEMBL1145826, “New pyrimido[5,4-b]indoles as ligands for alpha(1)-adrenoceptor subtypes” (J Med Chem, 2003)

Legend:
[1] = target: T1, Alpha-1B adrenergic receptor (Homo sapiens, UniProt P35368); test: In vitro binding affinity at human Alpha-1B adrenergic receptor.
T1 sequence (P35368 whole entry): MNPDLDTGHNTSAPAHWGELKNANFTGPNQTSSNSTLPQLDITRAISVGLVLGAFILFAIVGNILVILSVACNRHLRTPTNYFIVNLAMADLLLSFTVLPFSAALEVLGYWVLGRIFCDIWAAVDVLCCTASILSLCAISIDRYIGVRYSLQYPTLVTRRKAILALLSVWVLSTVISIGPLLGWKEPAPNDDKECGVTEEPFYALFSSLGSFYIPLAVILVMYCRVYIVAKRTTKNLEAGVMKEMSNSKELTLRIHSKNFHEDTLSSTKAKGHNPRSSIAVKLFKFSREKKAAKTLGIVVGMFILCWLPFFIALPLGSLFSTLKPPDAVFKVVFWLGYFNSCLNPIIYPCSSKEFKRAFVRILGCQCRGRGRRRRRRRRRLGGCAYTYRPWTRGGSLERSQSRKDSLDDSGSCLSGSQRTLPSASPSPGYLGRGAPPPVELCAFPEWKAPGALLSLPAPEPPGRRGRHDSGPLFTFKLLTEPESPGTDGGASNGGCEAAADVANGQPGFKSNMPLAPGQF
How it was run: (§1)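 Human α1A-, α1B- or α1D-AR stably expressed in HEK293 cells (calcium phosphate transfection, subclones chosen for high expression); membranes from scraped, homogenized cells spun at 30000g. Three experiments in duplicate, mean ± SE.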

[2] = target: T2, Alpha-1A adrenergic receptor (Homo sapiens, UniProt P35348); test: Binding affinity towards Alpha-1A adrenergic receptor; how it was run: as §1
T2 sequence (P35348 whole entry): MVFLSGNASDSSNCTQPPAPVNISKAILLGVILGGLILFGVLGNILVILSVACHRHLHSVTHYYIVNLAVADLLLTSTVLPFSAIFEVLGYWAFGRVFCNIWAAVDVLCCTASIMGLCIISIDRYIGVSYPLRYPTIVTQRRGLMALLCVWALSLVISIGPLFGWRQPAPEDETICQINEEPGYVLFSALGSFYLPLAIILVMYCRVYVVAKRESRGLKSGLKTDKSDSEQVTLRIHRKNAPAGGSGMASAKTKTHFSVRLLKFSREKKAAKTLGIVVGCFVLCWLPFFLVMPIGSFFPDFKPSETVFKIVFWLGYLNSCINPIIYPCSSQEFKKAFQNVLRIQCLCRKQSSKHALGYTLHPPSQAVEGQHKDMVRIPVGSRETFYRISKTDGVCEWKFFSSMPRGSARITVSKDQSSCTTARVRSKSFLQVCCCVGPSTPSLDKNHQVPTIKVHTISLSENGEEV

[3] = target: T3, Alpha-1D adrenergic receptor (Homo sapiens, UniProt P25100); test: Binding affinity towards Alpha-1D adrenergic receptor; how it was run: as §1
T3 sequence (P25100 whole entry): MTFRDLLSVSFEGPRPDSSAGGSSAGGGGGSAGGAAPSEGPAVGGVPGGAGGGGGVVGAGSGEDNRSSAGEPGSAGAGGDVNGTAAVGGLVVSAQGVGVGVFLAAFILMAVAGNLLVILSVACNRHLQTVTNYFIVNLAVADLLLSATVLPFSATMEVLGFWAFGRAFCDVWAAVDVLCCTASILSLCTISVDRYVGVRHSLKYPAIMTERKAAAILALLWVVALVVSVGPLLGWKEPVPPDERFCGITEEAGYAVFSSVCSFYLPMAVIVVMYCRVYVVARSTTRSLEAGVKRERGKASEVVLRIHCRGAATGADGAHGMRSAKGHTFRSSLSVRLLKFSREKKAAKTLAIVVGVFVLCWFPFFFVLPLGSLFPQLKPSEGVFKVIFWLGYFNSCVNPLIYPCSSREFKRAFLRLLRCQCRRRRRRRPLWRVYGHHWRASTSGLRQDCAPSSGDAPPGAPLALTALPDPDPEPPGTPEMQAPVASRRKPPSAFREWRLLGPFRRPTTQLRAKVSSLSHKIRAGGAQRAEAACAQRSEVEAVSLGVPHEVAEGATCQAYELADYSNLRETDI

[4] = target: T2, Alpha-1A adrenergic receptor; test: In vitro binding affinity at human Alpha-1A adrenergic receptor.; how it was run: as §1
[5] = target: T3, Alpha-1D adrenergic receptor; test: In vitro binding affinity at human Alpha-1D adrenergic receptor.; how it was run: as §1
[6] = target: Adrenergic receptor alpha-1 (Homo sapiens) (UniProt P35348+P25100+P35368); test: Selectivity for alpha 1A-Adrenergic receptors compared to 1D-Adrenergic receptors.; assay type: protein assay
[7] = species: Rattus norvegicus; test: Inhibition of [3H]inositol Phosphate formation by 100 uM norepinephrine in rat hippocampal slices.; assay type: functional, Hippocampus
How it was run: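 Rat hippocampal slices equilibrated in Krebs-Henseleit buffer (pH 7.4, 95% O2/5% CO2) at 37 °C for 30 min, labeled 60 min with 0.3 µM myo-[2-3H]inositol. LiCl 7 mM added, then 100 µM norepinephrine 10 min later, test compound (1 µM) 5 min before agonist. After 60 min, stopped with chloroform/methanol; [3H]inositol monophosphate isolated by anion exchange, dpm/mg protein, ≥4 determinations.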

Row | Structure (SMILES) | Ki [1] [nM] | Ki [2] [nM] | Ki [3] [nM] | further results
1 | CC(C)c1ccc(N2CCN(CCn3cnc4c5ccccc5nc-4c3O)CC2)cc1 | > 10000 | > 10000 | > 10000 | 
2 | COc1cc2c(cc1O)CCN1Cc3c(ccc(O)c3OC)C[C@@H]21 | 360 |  |  | Ki [4]: 616 nM; Ki [5]: 25 nM; Ratio [6]: 24.6
3 | CCCCc1ccc(N2CCN(CCn3c(=O)[nH]c4c([nH]c5ccccc54)c3=O)CC2)cc1 |  |  | 245 | 
4 | CCc1nc2c3ccccc3nc-2c(O)n1CCN1CCN(c2ccccc2OC)CC1 | 245 | 49 | 6.92 | 
5 | O=c1[nH]c2c([nH]c3ccccc32)c(=O)n1CCN1CCN(c2ccc(C3CCCCC3)cc2)CC1 |  |  |  | inhibition at 1 µM [2]: 7%
6 | CC(C)c1ccc(N2CCN(CCn3c(=O)[nH]c4c(sc5ccccc54)c3=O)CC2)cc1 |  |  | 126 | 
7 | COc1ccccc1N1CCN(CCCn2cnc3c4ccccc4nc-3c2O)CC1 | 162 | 16.6 | 16.2 | 
8 | CCC(C)c1ccc(N2CCN(CCn3c(=O)[nH]c4c([nH]c5ccccc54)c3=O)CC2)cc1 (configuration not stated) |  |  | 60.3 | 
9 | C=Cc1sc2ccc(Cl)c3c2c1CN(C)CC3 |  |  |  | Ratio [6]: 22.5
10 | Cc1nc2c3ccccc3nc-2c(O)n1CCN1CCN(c2ccc(C(C)(C)C)cc2)CC1 | 2040 | 603 | 97.7 | 
11 | CC(C)(C)c1ccc(N2CCN(CCn3c(=O)[nH]c4c([nH]c5ccccc54)c3=O)CC2)cc1 |  |  |  | inhibition at 1 µM [2]: 8%; Activity [7]: 10390 dpm (mg of protein)-1
12 | CC(C)c1ccc(N2CCN(CCn3c(=O)[nH]c4c([nH]c5ccccc54)c3=O)CC2)cc1 | 9550 |  | 35.5 | 
13 | Cc1nc2c3ccccc3nc-2c(O)n1CCN1CCN2c3ccccc3OCC2C1 (configuration not stated) | > 10000 | > 10000 | > 10000 | 
14 | Cc1nc2c3ccccc3nc-2c(O)n1CCN1CCN(c2ccc(C(C)C)cc2)CC1 | 4070 | 3550 | 1700 | 
15 | COc1ccccc1N1CCN(Cn2nc(-c3ccccc3)c3c(C)onc3c2=O)CC1 |  |  |  | Ki [5]: 316 nM
16 | O=c1[nH]c2c([nH]c3ccccc32)c(=O)n1CCN1CCN2c3ccccc3OCC2C1 (configuration not stated) | 7760 | 7940 | 126 | 
17 | CC(C)(C)c1ccc(N2CCN(CCn3cnc4c5ccccc5nc-4c3O)CC2)cc1 | > 10000 | > 10000 | > 10000 | 
18 | N#CCc1ccc(N2CCN(CCn3c(=O)[nH]c4c([nH]c5ccccc54)c3=O)CC2)cc1 |  |  | 10 | 
19 | C[C@H](CN1CCN(c2cc(F)c(F)cc2F)CC1)N1C(=O)CC2(CCCC2)CC1=O |  |  |  | Ki [4]: 294 nM; Ki [5]: 1.6 nM

The next lines start with results.

Row | Ki [1] [nM] | Ki [2] [nM] | Ki [3] [nM] | Structure (SMILES) | further results
20 | 20.9 |  |  | COc1ccccc1N1CCN(CCn2c(C)nc3c4ccccc4nc-3c2O)CC1 | 
21 | 1.82 |  |  | COc1ccccc1N1CCN(CCn2c(=O)[nH]c3c([nH]c4ccccc43)c2=O)CC1 | Activity [7]: 3987 dpm (mg of protein)-1
22 | 2.57 | 4.68 | 3.63 | O=c1[nH]c2c([nH]c3ccccc32)c(=O)n1CCN1CCN(c2ccccc2Cl)CC1 | 
23 | 61.7 | 9.77 | 6.03 | CCOc1ccccc1N1CCN(CCn2cnc3c4ccccc4nc-3c2O)CC1 | 
24 | 2.88 | 1.55 | 0.933 | COc1ccccc1C1CCN(CCn2c(=O)[nH]c3c([nH]c4ccccc43)c2=O)CC1 | 
25 | 13.8 | 1.41 | 0.724 | COc1ccccc1N1CCN(CCn2cnc3c4ccccc4nc-3c2O)CC1 | 
26 | 31.1 |  |  | COc1ccccc1N1CCN(CCn2nc(-c3ccccc3)c3c(C)onc3c2=O)CC1 | Ki [4]: 1.4 nM; Ki [5]: 1.5 nM; Ratio [6]: 0.9
27 | 27.5 | 10.7 | 12.6 | CCc1nc2c3ccccc3nc-2c(O)n1CCCN1CCN(c2ccccc2OC)CC1 | 
28 | 11.7 | 8.91 | 0.631 | O=c1[nH]c2c([nH]c3ccccc32)c(=O)n1CCN1CCN(c2ccccc2O)CC1 | 
29 | 14.5 | 7.24 | 1.58 | CCOc1ccccc1N1CCN(CCn2c(=O)[nH]c3c([nH]c4ccccc43)c2=O)CC1 | 
30 | 26.9 | 4.9 | 2.57 | COc1ccccc1N1CCN(CCCn2c(C)nc3c4ccccc4nc-3c2O)CC1 | 
